The source made the active and inactive calls. The rule behind the calls is not given here.

Assay [1] addresses T1, DNA cross-link repair 1A protein (Homo sapiens) (UniProt Q6PJP8).
T1 sequence (whole entry): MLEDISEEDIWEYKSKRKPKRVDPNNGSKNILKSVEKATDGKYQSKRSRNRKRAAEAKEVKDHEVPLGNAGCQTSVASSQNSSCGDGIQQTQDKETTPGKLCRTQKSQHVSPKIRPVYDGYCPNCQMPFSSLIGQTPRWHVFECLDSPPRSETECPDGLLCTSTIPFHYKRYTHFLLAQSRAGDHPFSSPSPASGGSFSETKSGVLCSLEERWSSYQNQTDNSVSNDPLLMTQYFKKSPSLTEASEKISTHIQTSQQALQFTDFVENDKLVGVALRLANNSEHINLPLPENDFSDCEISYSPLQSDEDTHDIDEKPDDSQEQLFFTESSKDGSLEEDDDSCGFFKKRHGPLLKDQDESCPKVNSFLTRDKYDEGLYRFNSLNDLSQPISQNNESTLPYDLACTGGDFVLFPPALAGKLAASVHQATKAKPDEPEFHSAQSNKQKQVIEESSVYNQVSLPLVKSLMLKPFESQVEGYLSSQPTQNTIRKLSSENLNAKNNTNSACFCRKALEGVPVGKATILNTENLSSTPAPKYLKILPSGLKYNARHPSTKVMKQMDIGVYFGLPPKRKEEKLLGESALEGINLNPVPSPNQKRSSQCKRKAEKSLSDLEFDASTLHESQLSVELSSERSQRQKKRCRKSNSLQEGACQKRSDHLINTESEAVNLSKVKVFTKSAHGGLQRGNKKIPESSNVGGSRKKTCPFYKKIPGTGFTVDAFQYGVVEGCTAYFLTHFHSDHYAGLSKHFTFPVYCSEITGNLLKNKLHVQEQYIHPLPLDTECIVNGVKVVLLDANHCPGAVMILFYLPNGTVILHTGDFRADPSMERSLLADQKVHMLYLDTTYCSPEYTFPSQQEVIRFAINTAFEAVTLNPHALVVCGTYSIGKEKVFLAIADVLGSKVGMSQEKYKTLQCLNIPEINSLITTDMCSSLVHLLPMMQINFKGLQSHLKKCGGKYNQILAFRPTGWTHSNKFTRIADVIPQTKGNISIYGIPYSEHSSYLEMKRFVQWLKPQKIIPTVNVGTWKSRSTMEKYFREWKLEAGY
As to the kind of experiment: Inhibition of SNM1A (unknown origin) assessed as reduction in oligonucleotide digestion at 1 mM using 21mer fluorescent oligonucleotide as substrate preincubated for 5 mins followed by substrate addition and measured after 1 hr by PAGE analysis. Particulars: time 65.0 min.

For assay [2], the target named is T2, DNA cross-link repair 1A protein (Homo sapiens, UniProt Q6PJP8).
T2 sequence (Q6PJP8 whole entry): T1 sequence (whole entry)
As to the kind of experiment: Inhibition of SNM1A (unknown origin) by real time fluorescence assay. The essentials:
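Real-time fluorescence assay of SNM1A exonuclease activity used to derive IC₅₀ from a concentration series. Unmodified thymidine run as control. Error bars from 6 independent repeats.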

Assay [3] can be described thus: Metal chelating activity assessed as Zn2+-compound complex formation by measuring equilibrium constant measured at 1:2 compound to metal ion ratio by UV-Vis titration based analysis. The method in brief:
(§1)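 Compounds in MeCN titrated with Zn(ClO₄)₂ and followed by UV–Vis. Binding constants for 1:1, 1:2 and 2:1 ligand–metal species were derived by global non-linear regression, comparing two- and three-species models. Described as qualitative.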

Assay [4] in a line: Metal chelating activity assessed as Zn2+-compound complex formation by measuring equilibrium constant measured at 1:1 compound to metal ion ratio by UV-Vis titration based analysis. The method in brief:
as §1

Assay [5] can be described thus: Metal chelating activity assessed as Zn2+-compound complex formation by measuring equilibrium constant measured at 2:1 compound to metal ion ratio by UV-Vis titration based analysis. The essentials:
as §1

The target of assay [6] is T1, DNA cross-link repair 1A protein (Homo sapiens). As to the kind of experiment: Inhibition of SNM1A (unknown origin) assessed as reduction in oligonucleotide digestion at 333 uM using 21mer fluorescent oligonucleotide as substrate preincubated for 5 mins followed by substrate addition and measured after 1 hr by PAGE analysis. Particulars: time 65.0 min.

Take `Cc1cn([C@H]2C[C@H](O)[C@@H](CNc3c(O)c(=O)c3=O)O2)c(=O)[nH]c1=O`: the inhibition entry in assay [1] is “inactive”. Take `Cc1cn([C@H]2C[C@H](O)[C@@H](CO)O2)c(=O)[nH]c1=O` [DOXRIBTIMINE]: the IC50 entry in assay [2] was “Not Active”. The inhibition entry in assay [1] is “inactive”. As for `Cc1cn([C@H]2C[C@H](O)[C@@H](CNc3c(NCCO)c(=O)c3=O)O2)c(=O)[nH]c1=O`, in assay [1], the inhibition entry was “inactive”. For `CCOc1c(NC[C@H]2O[C@@H](n3cc(C)c(=O)[nH]c3=O)C[C@@H]2O)c(=O)c1=O`, the inhibition result in assay [1] is “inactive”. On the same count and under the same terms, under `Cc1cn([C@H]2C[C@H](O)[C@@H](CNc3c(Nc4ccccc4O)c(=O)c3=O)O2)c(=O)[nH]c1=O` stands “inactive”; under `CN(O)c1c(N[C@H]2[C@@H](O)[C@H](n3ccc(=O)[nH]c3=O)O[C@@H]2CO)c(=O)c1=O`, “Active”. Turning to `CCN(CC)c1c(NC[C@H]2O[C@@H](n3cc(C)c(=O)[nH]c3=O)C[C@@H]2O)c(=S)c1=S`, the Kb is 1.7 10^2/M in assay [3], 6.8 10^5/M in assay [4] and 1.2 10^6/M in assay [5].

`CCN(CC)c1c(NC[C@H]2O[C@@H](n3cc(C)c(=O)[nH]c3=O)C[C@@H]2O)c(=O)c1=O`: the inhibition result in assay [1] was “inactive”.

Regarding `Cc1cn([C@H]2C[C@H](O)[C@H](CNc3c(N[C@H]4C[C@H](n5cc(C)c(=O)[nH]c5=O)O[C@@H]4CO)c(=S)c3=S)O2)c(=O)[nH]c1=O`, the inhibition entry in assay [1] was “Active”. With `CCN(CC)c1c(N[C@H]2C[C@H](n3cc(C)c(=O)[nH]c3=O)O[C@@H]2CO)c(=S)c1=S`, the inhibition entry in assay [1] is “Active”. On to `Cc1cn([C@H]2C[C@H](Nc3c(N(C)O)c(=O)c3=O)[C@@H](CO)O2)c(=O)[nH]c1=O`, for which the results for the Kb in assay [3] and in assay [4] were 6.6 10^1/M and 3 10^4/M, respectively. The inhibition entry in assay [1] and in assay [6] was “Active” throughout. Turning to `Cc1cn([C@H]2C[C@H](Nc3c(O)c(=O)c3=O)[C@@H](CO)O2)c(=O)[nH]c1=O`, the Kb in assay [4] was 4 10^4/M; in assay [5] it was 3.2 10^6/M.

The values above are taken from ChEMBL document CHEMBL4823316, “Synthesis and evaluation of squaramide and thiosquaramide inhibitors of the DNA repair enzyme SNM1A” (Bioorg Med Chem, 2021).
